Measured values as given in ChEMBL document CHEMBL3414539, “Quantum chemistry calculation-aided structural optimization of combretastatin A-4-like tubulin polymerization inhibitors: improved stability and biological activity” (J Med Chem, 2015).
pIC50: −log10 of the molar value.

How the values were obtained:
[1] = test system: HT-29; assay: Growth inhibition of human HT-29 cells by MTT assay; format: functional, cell-based
Summary of the method: (§1)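 MTT assay in SKOV3 ovarian and HT-29 colon carcinoma cells, absorbance read at 570 nm. Triplicate wells in at least three independent assays; average IC50 reported.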

[2] = test system: SK-OV-3; assay: Growth inhibition of human SKOV3 cells by MTT assay; format: functional, cell-based; summary of the method: as §1
[3] = Stability assessed as cis-trans isomerization equilibrium by mesuring remaining compound level at 1.5 x 10^-2 M exposed to UV-visible light irradiation after 1.5 hrs by LC-HRMS method; format: physicochemical; details: read-out: Stability
[4] = test system: HT-29; assay: Antitumor activity against human HT-29 cells xenografted in BALB/c mouse assessed as reduction in tumor volume at 50 mg/kg, ip administered once daily for 18 days; format: functional; details: route intraperitoneal
Summary of the method: (§2)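 Female BALB/c nude mice (18–20 g) bearing HT-29 xenografts of around 100 mm³, randomized into six animals/treatment and twelve controls. Drug or vehicle given ip once a day for 18 days. Tumor volume and body weight recorded on d0 and d18. T/C (%) derived from relative tumor volume (Vt/Vo). Body weight change given as mean in g.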

[5] = Stability assessed as cis-trans isomerization equilibrium at 1.5 x 10^-2 M under natural light conditions after 7 days by LC-HRMS method; format: physicochemical; details: 168 h, 15000 µM
[6] = test system: Mus musculus; assay: Toxicity in human HT-29 cells xenografted BALB/c mouse assessed as change in body weight at 50 mg/kg, ip administered once daily for 18 days (reference value: 2.5 g); format: organism-based; set-up: dose 50 mg/kg, route intraperitoneal; details: in vivo, 432 h
[7] = Stability assessed as cis-trans isomerization equilibrium by mesuring remaining compound level at 1.5 x 10^-2 M exposed to UV-visible light irradiation after 22 hrs by LC-HRMS method; format: physicochemical; details: read-out: Stability
[8] = biological target: Tubulin (Bos taurus, UniProt Q6B856+Q862L2+Q862F3); assay: Inhibition of bovine brain tubulin polymerization incubated for 60 mins by microplate reader based turbidimetry
[9] = test system: HT-29; assay: Antitumor activity against human HT-29 cells xenografted in BALB/c mouse assessed as reduction in tumor volume at 150 mg/kg, ip administered once daily for 18 days; format: functional; details: route intraperitoneal; summary of the method: as §2
[10] = test system: HT-29; assay: Antitumor activity against human HT-29 cells xenografted in BALB/c mouse assessed as reduction in tumor volume at 50 and 150 mg/kg, ip administered once daily and measured on day 18; format: functional, organism-based; set-up: dose 150 mg/kg; summary of the method: as §2
[11] = test system: Mus musculus; assay: Toxicity in human HT-29 cells xenografted BALB/c mouse assessed as change in body weight at 150 mg/kg, ip administered once daily for 18 days (reference value: 2.5 g); format: organism-based; set-up: dose 150 mg/kg, route intraperitoneal; details: in vivo, 432 h; summary of the method: as §2

Structure (SMILES)	pIC50 [1]	pIC50 [2]	remaining at 1.5 h, 15000 µM [3]	IC50 [8]	other results
COc1ccc(/C=C2\c3cc(OC)c(OC)c(OC)c3CC[C@H]2O)cc1[N+](=O)[O-]	< 5.00	< 5.00	–	–	–
COc1ccc(/C=C\c2cc(OC)c(OC)c(OC)c2)cc1O [COMBRETASTATIN A4]	9.00	9.00	99.1%	–	T/C [4]: 52%; Stability [5]: Stable; Activity [6]: 1.7 g; remaining at 22 h, 15000 µM [7]: 84%
COc1ccc(/C=C2\c3cc(OC)c(OC)c(OC)c3CC[C@H]2O)cc1C#N	6.70	6.22	–	–	–
COc1ccc(/C=C2\c3cc(OC)c(OC)c(OC)c3CC[C@H]2O)cc1	5.59	5.42	99.1%	> 10 µM	Stability [5]: Stable; remaining at 22 h, 15000 µM [7]: 93%
COc1ccc(/C=C2\c3cc(OC)c(OC)c(OC)c3CC[C@H]2O)cc1C(N)=O	6.26	5.72	–	–	–
COc1ccc2c(c1)CCC(=O)/C2=C/c1cc(OC)c(OC)c(OC)c1	6.89	8.70	52.8%	3.93 µM	–
COc1ccc2c(c1)CC[C@@H](O)/C2=C/c1cc(OC)c(OC)c(OC)c1	6.05	5.69	99.2%	> 10 µM	Stability [5]: Stable; remaining at 22 h, 15000 µM [7]: 92%
COc1ccc2c(c1)CC[C@H](O)/C2=C/c1cc(OC)c(OC)c(OC)c1	9.00	9.00	98.9%	0.41 µM	T/C [4]: 61%; Stability [5]: Stable; Activity [6]: 2.3 g; T/C [9]: 37%; inhibition [10]: Dose-dependent effect; Activity [11]: 1.8 g; remaining at 22 h, 15000 µM [7]: 90.2%
COc1ccc(/C=C2\c3cc(OC)c(OC)c(OC)c3CC[C@@H]2O)cc1C#N	8.30	7.70	–	–	–
COc1ccc(/C=C2\c3cc(OC)c(OC)c(OC)c3CC[C@@H]2O)cc1C(N)=O	6.26	5.84	–	–	–
COc1ccc(/C=C2\c3cc(OC)c(OC)c(OC)c3CC[C@@H]2O)cc1[N+](=O)[O-]	5.80	5.33	–	–	–
COc1ccc(/C=C2\c3cc(OC)c(OC)c(OC)c3CC[C@@H]2O)cc1	5.61	5.15	99.4%	> 10 µM	Stability [5]: Stable; remaining at 22 h, 15000 µM [7]: 92.6%

More lines, main results first:

pIC50 [1]	pIC50 [2]	remaining at 1.5 h, 15000 µM [3]	IC50 [8]	Structure (SMILES)	other results
5.59	6.14	–	–	COc1ccc(/C=C2\c3cc(OC)c(OC)c(OC)c3CC[C@@H]2O)cc1C	–
6.04	5.73	–	–	COc1ccc(/C=C2\c3cc(OC)c(OC)c(OC)c3CC[C@H]2O)cc1N	–
6.10	5.80	–	–	COc1ccc(/C=C2\c3cc(OC)c(OC)c(OC)c3CC[C@H]2O)cc1O	–
8.52	9.00	–	5.7 µM	COc1ccc(/C=C2\c3cc(OC)c(OC)c(OC)c3CC[C@@H]2O)cc1F	–
5.40	5.87	–	–	COc1ccc(/C=C2\c3cc(OC)c(OC)c(OC)c3CC[C@H]2O)cc1C	–
6.59	5.97	–	–	COc1ccc(/C=C2\c3cc(OC)c(OC)c(OC)c3CC[C@@H]2O)cc1O	–
6.66	6.14	–	–	COc1ccc(/C=C2\c3cc(OC)c(OC)c(OC)c3CC[C@H]2O)cc1F	–
6.80	6.13	–	–	COc1ccc(/C=C2\c3cc(OC)c(OC)c(OC)c3CC[C@@H]2O)cc1N	–
